{
  "source": "ChEMBL document CHEMBL4390676",
  "about": "“Discovery of Bisubstrate Inhibitors for Protein N-Terminal Methyltransferase 1” (J Med Chem, 2019)",
  "key": {"[1]": {"biological_target": "T1, N-terminal Xaa-Pro-Lys N-methyltransferase 1 (Homo sapiens, UniProt Q9BV86)", "T1 sequence (Q9BV86 whole entry)": "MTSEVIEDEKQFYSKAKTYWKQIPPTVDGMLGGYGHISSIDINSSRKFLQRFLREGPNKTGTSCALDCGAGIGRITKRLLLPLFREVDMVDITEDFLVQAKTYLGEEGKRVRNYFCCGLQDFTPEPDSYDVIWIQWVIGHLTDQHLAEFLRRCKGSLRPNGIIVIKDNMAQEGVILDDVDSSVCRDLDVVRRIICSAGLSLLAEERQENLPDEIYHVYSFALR", "assay": "Inhibition of recombinant human full-length His6-tagged NTMT1 (1 to 222 residues) expressed in Escherichia coli BL21-CodonPlus(DE3)-RIL competent cells using peptide substrate in presence of SAM by fluorescence assay", "summary_of_the_method": "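SAHH-coupled fluorescence assay that tracks SAH formation by NTMT1. SAM and peptide substrate GPKRIA are each at their Km values. IC50 is taken from dose–response curves, n = 3.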"}, "[2]": {"biological_target": "T2, N-terminal Xaa-Pro-Lys N-methyltransferase 1 (Homo sapiens) (UniProt Q9BV86)", "T2 sequence (whole entry)": "T1 sequence (Q9BV86 whole entry)", "assay": "(§1) Inhibition of recombinant human full-length His6-tagged NTMT1 (1 to 222 residues) expressed in Escherichia coli BL21-CodonPlus(DE3)-RIL competent cells at 10 uM using GPKRIA as substrate preincubated for 10 mins in presence of SAM followed by substrate addition by fluorescence assay"}, "[3]": {"biological_target": "T2, N-terminal Xaa-Pro-Lys N-methyltransferase 1 (Homo sapiens)", "assay": "(§2) Inhibition of recombinant human full-length His6-tagged NTMT1 (1 to 222 residues) expressed in Escherichia coli BL21-CodonPlus(DE3)-RIL competent cells assessed as reduction in GPKRIA trimethylation at 100 nM preincubated for 10 mins in presence of SAM followed by GPKRIA addition and measured after 20 mins by MALDI TOF-MS analysis", "summary_of_the_method": "(§3)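 Orthogonal MALDI-MS assay that directly follows α-N-amine methylation of substrate peptide GPKRIA by NTMT1 over 20 min. Methylated peptide products were monitored by mass spectrometry.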"}, "[4]": {"biological_target": "T2, N-terminal Xaa-Pro-Lys N-methyltransferase 1 (Homo sapiens)", "assay": "as §2, with “di-methylation” for “trimethylation”", "summary_of_the_method": "as §3"}, "[5]": {"biological_target": "T2, N-terminal Xaa-Pro-Lys N-methyltransferase 1 (Homo sapiens)", "assay": "as §1, with “cells assessed as residual enzyme activity” for “cells”, “assay relative to control” for “assay”", "summary_of_the_method": "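NTMT1 residual activity in the SAHH-coupled fluorescence assay with SAM and GPKRIA at Km. Values are means of triplicate experiments (n = 3).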"}, "[6]": {"biological_target": "Protein arginine N-methyltransferase 1 (Rattus norvegicus) (UniProt Q63009)", "sequence (Q63009 whole entry, looked up)": "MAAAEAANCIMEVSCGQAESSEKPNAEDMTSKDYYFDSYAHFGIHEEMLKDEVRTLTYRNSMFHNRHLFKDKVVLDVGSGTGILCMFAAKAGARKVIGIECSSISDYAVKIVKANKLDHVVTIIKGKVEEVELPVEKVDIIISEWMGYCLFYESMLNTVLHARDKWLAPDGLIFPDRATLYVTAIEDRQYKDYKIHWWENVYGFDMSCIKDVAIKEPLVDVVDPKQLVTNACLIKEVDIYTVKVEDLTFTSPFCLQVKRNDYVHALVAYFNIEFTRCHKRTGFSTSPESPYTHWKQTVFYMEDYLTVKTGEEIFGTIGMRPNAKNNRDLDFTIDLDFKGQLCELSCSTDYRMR", "assay": "Inhibition of rat His6-tagged PRMT1 expressed in Escherichia coli BL21(DE3) assessed as enzyme residual activity at 3.3 uM using H4-21 peptide as substrate preincubated for 10 mins in presence of SAM followed by substrate addition by fluorescence assay relative to control", "summary_of_the_method": "(§4)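 Selectivity panel with inhibitor at 3.3, 10, 33 or 100 μM. Enzyme activity is given as percent of control, mean of duplicate experiments (n = 2).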"}, "[7]": {"biological_target": "T3, Histone-lysine N-methyltransferase SETD7 (Homo sapiens) (UniProt Q8WTS6)", "T3 sequence (whole entry)": "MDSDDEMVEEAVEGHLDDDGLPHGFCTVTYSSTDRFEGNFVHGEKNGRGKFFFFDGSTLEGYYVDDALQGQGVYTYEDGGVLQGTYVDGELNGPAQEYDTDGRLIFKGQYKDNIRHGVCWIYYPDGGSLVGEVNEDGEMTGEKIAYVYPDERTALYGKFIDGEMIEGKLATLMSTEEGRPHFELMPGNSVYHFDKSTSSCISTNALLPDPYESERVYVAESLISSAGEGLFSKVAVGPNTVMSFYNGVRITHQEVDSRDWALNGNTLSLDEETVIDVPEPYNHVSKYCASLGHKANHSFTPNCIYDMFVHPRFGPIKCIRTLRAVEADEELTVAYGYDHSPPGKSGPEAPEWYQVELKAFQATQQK", "assay": "Inhibition of human His-tagged SETD7 (1 to 366 residues) expressed in Escherichia coli assessed as enzyme residual activity at 3.3 uM using H3-21 peptide as substrate preincubated for 10 mins in presence of SAM followed by substrate addition by fluorescence assay relative to control", "summary_of_the_method": "as §4"}, "[8]": {"biological_target": "T3, Histone-lysine N-methyltransferase SETD7 (Homo sapiens)", "assay": "(§5) Inhibition of human His-tagged SETD7 (1 to 366 residues) expressed in Escherichia coli assessed as enzyme residual activity at 10 uM using H3-21 peptide as substrate preincubated for 10 mins in presence of SAM followed by substrate addition by fluorescence assay relative to control", "summary_of_the_method": "as §4"}, "[9]": {"biological_target": "T3, Histone-lysine N-methyltransferase SETD7 (Homo sapiens)", "assay": "Inhibition of human His-tagged SETD7 (1 to 366 residues) expressed in Escherichia coli assessed as enzyme residual activity at 33 uM using H3-21 peptide as substrate preincubated for 10 mins in presence of SAM followed by substrate addition by fluorescence assay relative to control", "summary_of_the_method": "as §4"}, "[10]": {"biological_target": "T4, Histone-lysine N-methyltransferase EHMT2 (Homo sapiens) (UniProt Q96KQ7)", "T4 sequence (whole entry)": "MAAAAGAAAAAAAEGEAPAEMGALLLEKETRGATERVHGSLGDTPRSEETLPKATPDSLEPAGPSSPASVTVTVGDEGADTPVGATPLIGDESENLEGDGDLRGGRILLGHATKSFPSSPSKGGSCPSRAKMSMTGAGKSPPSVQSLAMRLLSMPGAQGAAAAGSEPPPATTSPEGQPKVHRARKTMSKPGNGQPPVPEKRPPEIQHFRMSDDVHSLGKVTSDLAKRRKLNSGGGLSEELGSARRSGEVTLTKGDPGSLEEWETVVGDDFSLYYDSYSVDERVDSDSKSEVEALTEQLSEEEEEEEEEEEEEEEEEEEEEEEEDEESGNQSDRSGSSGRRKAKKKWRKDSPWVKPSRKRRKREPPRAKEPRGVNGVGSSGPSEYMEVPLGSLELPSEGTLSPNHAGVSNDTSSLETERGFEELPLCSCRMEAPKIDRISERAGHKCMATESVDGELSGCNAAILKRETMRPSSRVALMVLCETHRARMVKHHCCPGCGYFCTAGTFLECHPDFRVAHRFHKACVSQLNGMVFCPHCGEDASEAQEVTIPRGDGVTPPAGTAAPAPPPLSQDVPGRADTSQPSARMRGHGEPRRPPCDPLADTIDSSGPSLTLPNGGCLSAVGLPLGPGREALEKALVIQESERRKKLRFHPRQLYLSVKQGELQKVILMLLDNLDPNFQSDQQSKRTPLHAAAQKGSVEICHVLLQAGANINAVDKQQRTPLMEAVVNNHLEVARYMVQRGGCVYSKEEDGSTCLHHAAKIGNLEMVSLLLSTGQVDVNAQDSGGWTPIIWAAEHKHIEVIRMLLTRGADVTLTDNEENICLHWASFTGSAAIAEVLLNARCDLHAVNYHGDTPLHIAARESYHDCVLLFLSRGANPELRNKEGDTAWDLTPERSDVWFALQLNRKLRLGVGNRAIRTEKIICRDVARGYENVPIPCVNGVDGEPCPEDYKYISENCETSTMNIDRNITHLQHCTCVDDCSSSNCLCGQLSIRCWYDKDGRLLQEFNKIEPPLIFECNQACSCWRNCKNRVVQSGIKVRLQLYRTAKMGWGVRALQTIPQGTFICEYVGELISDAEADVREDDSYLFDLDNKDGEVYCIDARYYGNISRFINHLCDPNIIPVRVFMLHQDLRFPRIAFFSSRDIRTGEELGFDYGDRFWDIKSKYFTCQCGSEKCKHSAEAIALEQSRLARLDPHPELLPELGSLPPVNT", "assay": "as §5, with “His-tagged G9a (913” for “His-tagged SETD7 (1”, “to 1193” for “to 366”, “coli BL21-CodonPlus(DE3)-RIL” for “coli”, “at 100” for “at 10”", "summary_of_the_method": "as §4"}, "[11]": {"biological_target": "Protein arginine N-methyltransferase 1 (Rattus norvegicus, UniProt Q63009)", "sequence (Q63009 whole entry)": "as the sequence (Q63009 whole entry, looked up) above", "assay": "Inhibition of rat His6-tagged PRMT1 expressed in Escherichia coli BL21(DE3) using H4-21 peptide as substrate preincubated for 10 mins in presence of SAM followed by substrate addition by fluorescence assay"}, "[12]": {"assay": "Inhibition of Trypanosoma brucei N-terminal His6-tagged PRMT7 expressed in Escherichia coli BL21-CodonPlus(DE3)-RIL using H4-21 peptide as substrate preincubated for 10 mins in presence of SAM followed by substrate addition by fluorescence assay"}, "[13]": {"biological_target": "T2, N-terminal Xaa-Pro-Lys N-methyltransferase 1 (Homo sapiens)", "assay": "as §1, with “Bi-substrate inhibition of” for “Inhibition of”, “cells” for “cells at 10 uM”, “using varying levels of” for “using”, “of varying levels of” for “of”", "summary_of_the_method": "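Kinetic mechanism study in the SAHH-coupled fluorescence assay. IC50 curves were run at varying SAM with fixed GPKRIA, and at varying GPKRIA with fixed SAM. IC50 values were plotted against SAM or peptide concentration by linear regression.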"}},
  "note": "The source made the active and inactive calls. The rule behind the calls is not given here. Residues, ends and D or L forms follow the SMILES beside them. *: point of attachment. X1 = Nc1ncnc2c1ncn2[C@@H]1O[C@H](CN(CCCN2CCC[C@H]2C(=O)*)CC[C@H](N)C(=O)O)[C@@H](O)[C@H]1O",
  "data": [
    {"smiles": "N=C(N)NCCC[C@H](NC(=O)[C@H](CCCNC(=N)N)NC(=O)[C@H](CCCNC(=N)N)NC(=O)[C@@H]1CCCN1C(=O)CNCCCN(CC[C@H](N)C(=O)O)C[C@H]1O[C@@H](n2cnc3c(N)ncnc32)[C@H](O)[C@@H]1O)C(=O)N[C@@H](CO)C(N)=O", "values": [
      {"measurement": "IC50", "setting": "[1]", "value": 0.94, "unit": "µM"}
    ]},
    {"smiles": "Nc1ncnc2c1ncn2C1O[C@H](CN(CCCN2CCC[C@H]2C(=O)O)CC[C@H](N)C(=O)O)[C@@H](O)[C@H]1O", "note": "(single isomer, unassigned)", "values": [
      {"measurement": "inhibition", "setting": "[2]", "value": "inactive"}
    ]},
    {"smiles": "CC[C@H](C)[C@H](NC(=O)[C@H](CCCNC(=N)N)NC(=O)[C@H](CCCCN)NC(=O)[C@@H]1CCCN1C(=O)[C@@H]1CCCN1CCCN(CC[C@H](N)C(=O)O)C[C@H]1O[C@@H](n2cnc3c(N)ncnc32)[C@H](O)[C@@H]1O)C(=O)N[C@@H](C)C(N)=O", "note": "(X1-PKRIA-NH2)", "values": [
      {"measurement": "inhibition", "setting": "[3]", "value": "Active"},
      {"measurement": "inhibition", "setting": "[4]", "value": "Active"},
      {"measurement": "Activity", "setting": "[5]", "value": 14, "unit": "%"},
      {"measurement": "Activity", "setting": "[6]", "value": 97, "unit": "%"},
      {"measurement": "Activity", "setting": "[7]", "value": 94, "unit": "%"},
      {"measurement": "Activity", "setting": "[8]", "value": 99, "unit": "%"},
      {"measurement": "Activity", "setting": "[9]", "value": 97, "unit": "%"},
      {"measurement": "Activity", "setting": "[10]", "value": 78, "unit": "%"},
      {"measurement": "IC50", "setting": "[11]", "value": "> 33", "unit": "µM"},
      {"measurement": "IC50", "setting": "[12]", "value": "> 10", "unit": "µM"},
      {"measurement": "inhibition", "setting": "[13]", "value": "Active"}
    ]}
  ]
}
